From ChEMBL document CHEMBL1240409, “Design, synthesis and evaluation of (E)-alpha-benzylthio chalcones as novel inhibitors of BCR-ABL kinase” (Bioorg Med Chem, 2010)

Tests used:
[1] = test system: K562; assay: Growth inhibition of human K562 cells expressing p210Bcr/Abl after 96 hrs by trypan blue exclusion assay; type: functional, cell-based; conditions: K562, 96 h
Summary of the method: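 K562 cells were kept in RPMI with 10% FBS and penicillin–streptomycin at 37 °C under 5% CO2. Cells were seeded at 1 × 10^5 cells/mL with a range of compound concentrations, using DMSO as the negative control. After 96 h, viability was counted by Trypan blue exclusion and expressed as percent of DMSO control to derive GI50.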

[2] = test system: DU-145; assay: Growth inhibition of human DU145 cells after 96 hrs by trypan blue exclusion assay; type: functional; conditions: DU-145, 96 h

Row | Compound | GI50 [1] | GI50 [2]
1 | O=C(O)c1ccc(C(=O)/C(=C\c2ccc(Br)cc2)SCc2ccc(Br)cc2)cc1 | 1000 nM | 1 µM
2 | Cc1ccc(S(=O)(=O)/C(=C/c2sccc2C)C(=O)c2ccc(Cl)cc2)cc1 | 10000 nM | 10 µM
3 | Cc1ccc(/C=C(/SCc2ccc(Cl)cc2Cl)C(=O)c2ccc(Cl)cc2)s1 | 50000 nM | 50 µM
4 | Cc1ccc(S/C(=C/c2sccc2C)C(=O)c2ccc(Br)cc2)cc1 | 50000 nM | 50 µM
5 | O=C(/C(=C\c1ccccc1O)Sc1ccccc1Br)c1ccc(Br)cc1 | 50000 nM | 50 µM
6 | COc1ccc(S(=O)(=O)/C(=C/c2ccc(C)s2)C(=O)c2ccc(Cl)cc2)cc1 | 10000 nM | 25 µM
7 | COc1cc(OC)c(/C=C(\C(=O)c2ccc(Cl)cc2)S(=O)(=O)Cc2ccc(F)cc2)c(OC)c1 | 1000 nM | 25 µM
8 | COc1ccccc1/C=C(/Sc1ccc(Br)cc1)C(=O)c1ccc(Cl)cc1 | 10000 nM | 10 µM
9 | O=C(/C(=C\c1ccccc1OCc1ccccc1)S(=O)(=O)Cc1ccc(F)cc1)c1ccc(Cl)cc1 | 1000 nM | 10 µM
10 | O=C(/C(=C\c1ccccc1OCc1ccccc1)S(=O)(=O)c1ccc(F)cc1)c1ccc(Cl)cc1 | 1000 nM | 1 µM
11 | CN(C)c1ccc(/C=C(/SCc2ccc(F)cc2)C(=O)c2ccc(Br)cc2)cc1 | 1000 nM | 50 µM
12 | Cc1ccc(/C=C(\C(=O)c2ccc(Cl)cc2)S(=O)(=O)Cc2ccc(F)cc2)s1 | 50000 nM | 50 µM
13 | COc1ccc(/C=C(/Sc2ccc(C)cc2)C(=O)c2ccc(Cl)cc2)cc1 | 1000 nM | 1 µM
14 | Nc1ccc(/C=C(/SCc2ccc(F)cc2)C(=O)c2ccc(C(=O)O)cc2)cc1[N+](=O)[O-] | 10000 nM | 10 µM
15 | Cc1ccc(S/C(=C/c2ccc(Cl)cc2)C(=O)c2ccc(Br)cc2)cc1 | 1000 nM | 10 µM
16 | O=C(/C(=C\c1ccc([N+](=O)[O-])c(O)c1)Sc1ccc(Br)cc1)c1c(F)c(F)c(F)c(F)c1F | 1000 nM | 1 µM
17 | O=C(/C(=C\c1ccc(F)c([N+](=O)[O-])c1)SCc1ccc(F)cc1)c1ccc(SCc2ccc(F)cc2)c([N+](=O)[O-])c1 | 1000 nM | 25 µM
18 | Cc1ccc(CS(=O)(=O)/C(=C/c2c[nH]c3ccc(Br)cc23)C(=O)c2ccc(Cl)cc2)cc1 | 10000 nM | 10 µM
19 | Cc1ccc(CS(=O)(=O)/C(=C/c2ccc(Br)cc2)C(=O)c2ccc(Cl)cc2)cc1 | 10000 nM | 25 µM

Row | Compound | GI50 [1] | GI50 [2]
20 | COc1ccc(C(=O)/C(=C\c2ccc(Cl)cc2)S(=O)(=O)c2ccc(Cl)cc2)cc1 | 4000 nM | 4 µM
21 | Cc1ccsc1/C=C(/SCc1ccc(Cl)cc1)C(=O)c1ccc(Br)cc1 | 25000 nM | 25 µM
22 | Cc1ccc(S/C(=C/c2c[nH]c3ccccc23)C(=O)c2ccc(Br)cc2)cc1 | 10000 nM | 10 µM
23 | COc1ccc(/C=C(/Sc2ccc(Br)cc2)C(=O)c2ccc(Br)cc2)c(F)c1 | 1000 nM | 20 µM
24 | Cc1ccc(S(=O)(=O)/C(=C/c2c[nH]c3ccccc23)C(=O)c2ccc(Br)cc2)cc1 | 10000 nM | 10 µM
25 | Cc1ccc(CS(=O)(=O)/C(=C/c2cc(C)cc(C)c2)C(=O)c2ccc(Cl)cc2)cc1 | 10000 nM | 10 µM
26 | Cc1ccc(S(=O)(=O)/C(=C/c2ccc(Br)cc2)C(=O)c2ccc(Br)cc2)cc1 | 4000 nM | 10 µM
27 | Cc1ccc(CS(=O)(=O)/C(=C/c2ccccc2Br)C(=O)c2ccc(Cl)cc2)cc1 | 25000 nM | 25 µM
28 | COc1ccc(/C=C(\C(=O)c2ccc(Br)cc2)S(=O)(=O)Cc2ccc(Cl)cc2)cc1 | 10000 nM | 25 µM
29 | COc1ccc(/C=C(/SCc2ccc(Cl)cc2)C(=O)c2ccc(Cl)cc2)cc1 | 1000 nM | 10 µM
30 | O=C(/C(=C\c1ccc(Br)c([N+](=O)[O-])c1)S(=O)(=O)c1ccc(Br)cc1)c1ccc(Br)cc1 | 10000 nM | 10 µM
31 | O=C(/C(=C\c1cc(Cl)cc(Cl)c1Cl)SCc1ccc(Cl)cc1)c1ccc(Br)cc1 | 1000 nM | 1 µM
32 | Cc1ccc(S(=O)(=O)/C(=C/c2ccc(Cl)cc2)C(=O)c2ccc(Cl)cc2)cc1 | 1000 nM | 1 µM
33 | COc1ccc(/C=C(\C(=O)c2ccc(Br)cc2)S(=O)(=O)c2ccc(Br)cc2)c(OC)c1 | 8000 nM | 8 µM
34 | Cc1ccc(S(=O)(=O)/C(=C/c2ccccc2F)C(=O)c2ccc(Cl)cc2)cc1 | 1000 nM | 2.5 µM
35 | CN(C)c1ccc(/C=C(/SCc2ccc(Br)cc2)C(=O)c2ccc(C(=O)O)cc2)cc1 | 50000 nM | 50 µM
36 | O=C(/C(=C\c1ccc(O)c(Br)c1)Sc1ccc(Br)cc1)c1c(F)c(F)c(F)c(F)c1F | 1000 nM | 1 µM
37 | O=C(/C(=C\c1ccc(F)c([N+](=O)[O-])c1)SCc1ccc(Br)cc1)c1ccc(C(F)(F)F)cc1 | 1000 nM | –
38 | O=C(/C(=C\c1ccc(F)cc1)Sc1ccc(Br)cc1)c1ccc(Br)cc1 | 1000 nM | –

Now from value to compound:

Row | GI50 [1] | GI50 [2] | Compound
39 | 1000 nM | 10 µM | COc1cc(/C=C(/Sc2ccc(Br)cc2)C(=O)c2ccc(Br)cc2)ccc1F
40 | 10000 nM | 25 µM | COc1cc(OC)c(/C=C(\C(=O)c2ccc(Cl)cc2)S(=O)(=O)c2ccc(C)cc2)c(OC)c1
41 | > 100000 nM | > 100 µM | O=C(/C(=C\c1ccc(F)c([N+](=O)[O-])c1)SCc1ccc(Br)cc1)c1ccc(Cl)c([N+](=O)[O-])c1
42 | > 100000 nM | > 100 µM | Cc1ccsc1/C=C(/SCc1ccc(Cl)cc1)C(=O)c1ccc([N+](=O)[O-])cc1
43 | 1000 nM | 10 µM | O=C(/C(=C/c1ccc(Cl)cc1)Cc1ccc(Cl)cc1)c1ccc(Cl)cc1Cl
44 | 1000 nM | 1 µM | O=C(/C(=C\c1ccc([N+](=O)[O-])c(O)c1)SCc1ccc(Br)cc1)c1ccc([N+](=O)[O-])c(Cl)c1
45 | 1000 nM | 1 µM | O=C(/C(=C\c1ccc(Cl)cc1Cl)Sc1ccc(Br)cc1)c1ccc(Br)cc1
46 | 1000 nM | 1 µM | O=C(/C(=C\c1ccc(Br)c(O)c1)Sc1ccc(Br)cc1)c1ccc(Br)cc1
47 | 1000 nM | 1 µM | O=C(/C(=C\c1ccc([N+](=O)[O-])c(O)c1)S(=O)(=O)c1ccc(Br)cc1)c1c(F)c(F)c(F)c(F)c1F
48 | 10000 nM | 10 µM | Cc1ccc(CS/C(=C/c2cc(C)ccc2C)C(=O)c2ccc(Cl)cc2)cc1
49 | 50000 nM | > 100 µM | COc1cc(OC)c(/C=C(/Sc2ccc(C)cc2)C(=O)c2ccc(Br)cc2)c(OC)c1
50 | > 100000 nM | > 100 µM | O=C(/C(=C\c1ccc([N+](=O)[O-])c(O)c1)SCc1ccc(Br)cc1)C1CCNC1 (stereo not drawn)
51 | 1000 nM | 25 µM | O=C(/C(=C\c1ccc(Br)cc1)SCc1ccc(F)cc1)c1ccc(Br)cc1
52 | 1000 nM | 1 µM | O=C(/C(=C\c1ccc(Br)cc1)S(=O)(=O)c1ccccc1Br)c1ccc(Br)cc1
53 | 1000 nM | 1 µM | O=C(/C(=C\c1ccc(O)cc1)SCc1ccc(Cl)c(Cl)c1)c1ccc(Cl)cc1
54 | 1000 nM | 1 µM | Cc1ccc(S(=O)(=O)/C(=C/c2ccccc2OCc2ccccc2)C(=O)c2ccc(Br)cc2)cc1
55 | > 100000 nM | 1 µM | Cc1ccc(S/C(=C/c2ccc(Oc3ccccc3)cc2)C(=O)c2ccc(Br)cc2)cc1
56 | > 100000 nM | > 100 µM | CN(C)c1ccc(/C=C(\C(=O)c2ccc(C(=O)O)cc2)S(=O)(=O)Cc2ccc(Cl)cc2)cc1

Row | GI50 [1] | GI50 [2] | Compound
57 | 1000 nM | 1 µM | O=C(/C(=C\c1ccc(Cl)cc1)Sc1ccc(Cl)cc1)c1ccc(Cl)cc1
58 | 10000 nM | 10 µM | COc1ccc(/C=C(\C(=O)c2ccc(Cl)cc2)S(=O)(=O)c2ccc(Br)cc2)cc1
59 | 1000 nM | 10 µM | Cc1ccc(CS/C(=C/c2ccc(C(=O)O)cc2)C(=O)c2ccc(Cl)c([N+](=O)[O-])c2)cc1
60 | 1000 nM | 1 µM | CCOc1ccc(/C=C(/SCc2ccc(F)cc2)C(=O)c2ccc(Cl)cc2)cc1OC
61 | > 100000 nM | > 100 µM | Cc1ccc(S(=O)(=O)/C(=C/c2ccc(F)cc2F)C(=O)c2ccc(Br)cc2)cc1
62 | 1000 nM | 10 µM | Cc1ccc(S/C(=C/c2cc([N+](=O)[O-])ccc2F)C(=O)c2ccc(Cl)cc2)cc1
63 | 10000 nM | 10 µM | COc1ccccc1/C=C(/SCc1ccc(F)cc1)C(=O)c1ccc(Br)cc1
64 | 1000 nM | 10 µM | Cc1ccc(CS(=O)(=O)/C(=C/c2ccc(S(C)(=O)=O)cc2)C(=O)c2ccc(Br)cc2)cc1
65 | 1000 nM | 1 µM | Cc1ccc(CS/C(=C/c2ccccc2OCc2ccccc2)C(=O)c2ccc(Cl)cc2)cc1
66 | 1000 nM | 1 µM | Cc1ccc(CS/C(=C/c2ccc(Cl)c([N+](=O)[O-])c2)C(=O)c2ccc(C(=O)O)cc2)cc1
67 | 25000 nM | 25 µM | O=C(/C(=C\c1ccc(F)cc1F)S(=O)(=O)c1ccc(Cl)cc1)c1ccc(Br)cc1
68 | 10000 nM | 25 µM | Cc1ccc(/C=C(\C(=O)c2ccc([N+](=O)[O-])cc2)S(=O)(=O)Cc2ccc(Cl)cc2)s1
69 | 1000 nM | 50 µM | CCOc1ccc(/C=C(/Sc2ccc(C)cc2)C(=O)c2ccc(Br)cc2)cc1OC
70 | 10000 nM | 25 µM | CSc1ccc(/C=C(/SCc2ccc(C)cc2)C(=O)c2ccc(Cl)cc2)cc1
71 | 1000 nM | 1 µM | CSc1ccc(/C=C(\C(=O)c2ccc(Br)cc2)S(=O)(=O)c2ccc(C)cc2)cc1
72 | – | 10 µM | COc1cccc(OC)c1/C=C(\C(=O)c1ccc(Br)cc1)S(=O)(=O)c1ccc(Br)cc1
73 | 1000 nM | – | COc1ccc(/C=C(/SCc2ccc(Cl)cc2)C(=O)c2ccc(Cl)cc2)cc1O
74 | 10000 nM | – | O=C(/C(=C\c1ccc(F)c([N+](=O)[O-])c1)Sc1ccc(Cl)cc1)c1ccc(Cl)cc1
